The values that follow come from ChEMBL document CHEMBL2021872, “Synthesis and biological evaluation of new potent and selective HCV NS5A inhibitors” (Bioorg Med Chem Lett, 2012).

One data set relates to CCRF-CEM. Briefly: Cytotoxicity against human CEM cells after 3 days. As to conditions: 72 h. The data set is classed as cell-based.
Another data set concerns PBMC. The experiment in a line: Cytotoxicity against human PBMC after 3 days. It counts as cell-based. Particulars: 72 h. Summed up: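 CC50 was measured in human peripheral blood mononuclear (PBM) cells, the human T-cell-derived CEM line, and African green monkey kidney epithelial Vero cells. Dose–response was fitted from at least four concentrations, each run in triplicate and reported as the mean.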

The test system of the next data set is Vero. The experiment in a line: Cytotoxicity against african green monkey Vero cells after 3 days. The data set is classed as cell-based. As to conditions: chlorocebus sabaeus, 72 h.
For data set [1], the system named is Hepatitis C virus. Briefly: Antiviral activity against HCV1b infected in human HuH7 cells assessed as inhibition of viral replication by RT-PCR analysis. The data set is classed as functional, organism-based, Hepacivirus hominis. Particulars: genotype 1b, Huh-7. The essentials:
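Huh7 cells carrying a subgenomic genotype 1b HCV replicon were treated with compound, and HCV RNA replication was measured. HCV RNA and ribosomal RNA were extracted and amplified together, and cytotoxicity in Huh7 was read at the same time. EC50 and EC90 came from dose–response curves of at least four concentrations, each run in triplicate, and are reported as means.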

A short description of data set [2]: Therapeutic index, ratio of CC50 for african green monkey Vero cells to EC50 for HCV1b. It counts as cell-based. Summed up: (§1)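 The index is CC50/EC50. EC50 came from Huh7 cells carrying a subgenomic genotype 1b HCV replicon, with HCV RNA quantified by extraction and amplification alongside rRNA. CC50 was measured in PBM, CEM or Vero cells. Each dose–response used at least four concentrations in triplicate, and means were reported.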

Data set [3] in a line: Therapeutic index, ratio of CC50 for human CEM cells to EC50 for HCV1b. It counts as cell-based, CCRF-CEM. The essentials: as §1
Data set [4] in a line: Therapeutic index, ratio of CC50 for human PBMC to EC50 for HCV1b. The essentials:
as §1

Data set [5] deals with Hepatitis C virus. Briefly: Antiviral activity against HCV1b infected in human assessed as reduction of viral RNA level at 10 mg after 24 hrs. The data set is classed as functional, Hepacivirus hominis, genotype 1b.

One may read the CC50 as the concentration at which the toxic effect on the cells reaches its halfway point. One may read the EC50 as the concentration giving half of the maximal effect. By EC90 is commonly meant the concentration at which the effect reaches the 90% level.

Take `COC(=O)N[C@H](C(=O)N1CCC[C@H]1c1ncc(-c2ccc(Oc3ccc(-c4cnc([C@@H]5CCCN5C(=O)[C@@H](NC(=O)OC)C(C)C)[nH]4)cc3)cc2)[nH]1)C(C)C`: the 50% cytotoxic concentration (CC50) is 16 µM in the data set with CCRF-CEM, 16 µM in the data set on PBMC and 19 µM in the data set on Vero. In addition, the EC50 in the data set on Hepatitis C virus [1] came out at 30 nM. Besides, in the data set on Hepatitis C virus [1], the concentration for an effect of 90% (EC90) is 90 nM.

As to `COC(=O)N[C@H](C(=O)N1CCC[C@H]1c1ncc(-c2ccc(-c3ccc(-c4ccc(-c5cnc([C@@H]6CCCN6C(=O)[C@@H](NC(=O)OC)C(C)C)[nH]5)cc4)s3)cc2)[nH]1)C(C)C`, the CC50 in the data set with CCRF-CEM was 12 µM; in the data set on PBMC it was 26 µM; with Vero, more than 100 µM. In the data set with Hepatitis C virus [1], the concentration giving a half-maximal response (EC50) turned out to be 0.1 nM. Besides, in the data set with Hepatitis C virus [1], the concentration for an effect of 90% (EC90) turned out to be 0.3 nM.

Turning to `COC(=O)N[C@H](C(=O)N1CCC[C@H]1c1ncc(-c2ccc(NS(=O)(=O)c3ccc(-c4cnc([C@@H]5CCCN5C(=O)[C@@H](NC(=O)OC)C(C)C)[nH]4)cc3)cc2)[nH]1)C(C)C`, the results for the CC50 in the data set on CCRF-CEM, in the data set on PBMC and in the data set with Vero were 13 µM, 15 µM and more than 100 µM, respectively. Further, the EC50 with Hepatitis C virus [1] came to 100 nM. Moreover, the 90% effect concentration (EC90) with Hepatitis C virus [1] was more than 100 nM.

For the molecule `COC(=O)N[C@H](C(=O)N1CCC[C@H]1c1ncc(-c2ccc(-c3ccc(-c4ccc(-c5cnc([C@@H]6CCCN6C(=O)[C@@H](NC(=O)OC)C(C)C)[nH]5)cc4)nc3)cc2)[nH]1)C(C)C`, the CC50 was 2.3 µM in the data set with CCRF-CEM, 3.9 µM with PBMC and 6.5 µM in the data set on Vero. Moreover, in the data set on Hepatitis C virus [1], the EC50 is 0.026 nM. Further, in the data set with Hepatitis C virus [1], the 90% effect concentration (EC90) turned out to be 0.068 nM.

On to `COC(=O)N[C@H](C(=O)N1CCC[C@H]1c1ncc(-c2ccc(-c3ccc(-c4cnc([C@@H]5CCCN5C(=O)[C@@H](NC(=O)OC)C(C)C)[nH]4)s3)cc2)[nH]1)C(C)C`, for which the CC50 in the data set with CCRF-CEM is 48 µM; in the data set with PBMC, 93 µM; in the data set on Vero, 99 µM. In addition, in the data set on Hepatitis C virus [1], the 50% effective concentration (EC50) was found to be 90.6 nM. In addition, in the data set on Hepatitis C virus [1], the EC90 is more than 100 nM.

With `COC(=O)N[C@H](C(=O)N1CCC[C@H]1c1ncc(-c2ccc(-c3ccc(-c4ccc(-c5ccc(-c6cnc([C@@H]7CCCN7C(=O)[C@@H](NC(=O)OC)C(C)C)[nH]6)cc5)cc4)cc3)cc2)[nH]1)C(C)C`, the CC50 with CCRF-CEM, in the data set with PBMC and with Vero was more than 100 µM throughout. For the same molecule, in the data set on Hepatitis C virus [1], the concentration giving a half-maximal response (EC50) was determined as 0.24 nM. For the same molecule, the EC90 with Hepatitis C virus [1] was found to be 1 nM.

In the case of `COC(=O)N[C@H](C(=O)N1CCC[C@H]1c1ncc(-c2ccc(-c3cccc(-c4ccc(-c5cnc([C@@H]6CCCN6C(=O)[C@@H](NC(=O)OC)C(C)C)[nH]5)cc4)c3)cc2)[nH]1)C(C)C`, the CC50 in the data set with CCRF-CEM was 3 µM; in the data set with PBMC it was 18 µM; in the data set with Vero, more than 100 µM. Besides, in the data set on Hepatitis C virus [1], the concentration for a half-maximal effect (EC50) was determined as 0.8 nM. In the data set with Hepatitis C virus [1], the 90% effect concentration (EC90) worked out at 2.9 nM.

Turning to `COC(=O)N[C@H](C(=O)N1CCC[C@H]1c1ncc(-c2ccc(-c3ccc(-c4ccc(-c5cnc([C@@H]6CCCN6C(=O)[C@@H](NC(=O)OC)C(C)C)[nH]5)cn4)cc3)cc2)[nH]1)C(C)C`, the figures for the half-maximal cytotoxic concentration (CC50) in the data set on CCRF-CEM, in the data set on PBMC and in the data set with Vero were 31 µM, 5.5 µM and 29 µM, respectively. In the data set on Hepatitis C virus [1], the EC50 was determined as 0.2 nM. Moreover, the 90% effect concentration (EC90) in the data set on Hepatitis C virus [1] is 0.7 nM.

For `COC(=O)N[C@H](C(=O)N1CCC[C@H]1c1ncc(-c2ccc(-c3ccc(-c4ccc(-c5cnc([C@@H]6CCCN6C(=O)[C@@H](NC(=O)OC)C(C)C)[nH]5)cc4)cc3)cc2)[nH]1)C(C)C`, the CC50 with CCRF-CEM, in the data set on PBMC and in the data set on Vero was more than 100 µM throughout. In addition, the selectivity ratio in data set [2], in data set [3] and in data set [4] was more than 4e+06 each time. Besides, the concentration giving a half-maximal response (EC50) in the data set on Hepatitis C virus [1] was 0.026 nM. For the same molecule, the EC90 in the data set with Hepatitis C virus [1] was 0.09 nM.

As for `COC(=O)N[C@H](C(=O)N1CCC[C@H]1c1ncc(-c2ccc(-c3ccc(-c4cnc([C@@H]5CCCN5C(=O)[C@@H](NC(=O)OC)C(C)C)[nH]4)cc3)cc2)[nH]1)C(C)C`, the 50% cytotoxic concentration (CC50) with PBMC was 19 µM. In addition, in the data set on Hepatitis C virus [1], the concentration for a half-maximal effect (EC50) worked out at 0.0066 nM and the EC90 came out at 0.023 nM. Also, the Activity in the data set on Hepatitis C virus [5] was more than 3 log10IU/ml.

Take `COC(=O)N[C@H](C(=O)N1CCC[C@H]1c1ncc(-c2ccc(-c3cn(-c4ccc(-c5cnc([C@@H]6CCCN6C(=O)[C@@H](NC(=O)OC)C(C)C)[nH]5)cc4)nn3)cc2)[nH]1)C(C)C`: the CC50 worked out at 5 µM with CCRF-CEM, 18 µM with PBMC and 35 µM in the data set with Vero. In addition, the EC50 in the data set on Hepatitis C virus [1] amounted to 0.2 nM. The EC90 in the data set on Hepatitis C virus [1] was found to be 0.9 nM.

Consider `COC(=O)N[C@H](C(=O)N1CCC[C@H]1c1ncc(-c2ccc(-c3cnc([C@@H]4CCCN4C(=O)[C@@H](NC(=O)OC)C(C)C)[nH]3)cc2)[nH]1)C(C)C`, for which the CC50 with CCRF-CEM, in the data set with PBMC and in the data set on Vero was more than 100 µM throughout. Further, the half-maximal effective concentration (EC50) in the data set on Hepatitis C virus [1] was more than 1 nM.
